Reference: publication PMC3755880 (The Biochemical journal, 2009)
No end group written: not given here.

How the values were obtained:
[1] = molecular target: T1, PKN (Homo sapiens, UniProt Q16512); settings: cited from earlier work; for inhibition of kinase activity of PKN: ref [20]
[2] = tested on: interaction between Iα and the catalytic domain of PKN1; settings: ref [24]; cited from earlier work
[3] = tested on: cellular membranes; settings: ref [28]; cited from earlier work
[4] = tested on: androgen receptor-induced tumour cell proliferation; settings: by inhibition of PKN1; ref [7]; cited from earlier work
[5] = molecular target: T2, human PKN1 (Homo sapiens, UniProt Q16512); test: In vitro kinase assay, δpeptide substrate, PKN1 catalytic domain; format: biochemical; settings: for inhibition of peptide kinase activity of PKN1: δpeptide substrate, various peptide concentrations, up to 50 μM, 30 °C, 5 min, pH 7.5, 40 μM ATP, representative of three independent experiments
[6] = tested on: catalytic domain of all isoforms of PKNs; settings: ref [24], cited from earlier work
[7] = tested on: PKA; settings: ref [24]; cited from earlier work
[8] = tested on: PKCδ; settings: ref [24]; cited from earlier work
[9] = tested on: rat PKCα; test: Phosphorylation of GST-tagged oligopeptides by PKCα; format: biochemical; settings: GST-fused peptide substrate; 30 °C, 5 min
Procedure, shortened: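 GST-fused rat PKCα catalytic domain (332–end) was Sf9/baculovirus-expressed and purified. Reactions were stopped in boiled Laemmli buffer, run on 15% SDS/PAGE, and phosphorylation was read by radioactivity imaging.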

[10] = tested on: rat PKCδ; test: Phosphorylation of GST-tagged oligopeptides by PKCδ; format: biochemical; settings: GST-fused peptide substrate; 30 °C, 5 min
[11] = molecular target: T2, human PKN1; test: Phosphorylation of GST-tagged oligopeptides by PKN1; format: biochemical; settings: GST-fused peptide substrate; 30 °C, 5 min
[12] = molecular target: T1, PKN; test: In vitro kinase assay, PKN; format: biochemical; settings: Supplementary Figure S4
Procedure, shortened: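 Catalytic domains of human PKN1 (543–end) and PKC isoforms were GST-fused, baculovirus/Sf9-expressed and affinity-purified. 10 ng kinase was incubated 5 min at 30 °C in 20 mM Tris/HCl pH 7.5, 4 mM MgCl2, 40 μM ATP, [γ-32P]ATP, 100 μM δpeptide (PKCδ 137–153, A147S) and BSA or GST, ± peptides. Reactions were read on P81 paper by Cherenkov counting; no-peptide activity = 100%.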

T2 sequence (Q16512 543-942 limits assumed): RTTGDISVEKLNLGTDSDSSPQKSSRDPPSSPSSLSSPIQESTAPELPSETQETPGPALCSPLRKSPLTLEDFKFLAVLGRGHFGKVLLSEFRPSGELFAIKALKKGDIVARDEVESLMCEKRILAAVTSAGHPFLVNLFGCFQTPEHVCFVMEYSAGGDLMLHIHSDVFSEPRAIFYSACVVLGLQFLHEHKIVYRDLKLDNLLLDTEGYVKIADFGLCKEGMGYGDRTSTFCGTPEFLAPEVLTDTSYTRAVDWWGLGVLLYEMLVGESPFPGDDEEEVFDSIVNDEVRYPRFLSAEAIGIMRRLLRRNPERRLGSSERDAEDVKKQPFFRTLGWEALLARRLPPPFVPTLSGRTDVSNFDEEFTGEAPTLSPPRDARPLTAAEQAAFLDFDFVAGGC
T1 sequence (Q16512 543-942 limits assumed): as above

## CCCCC/C=C\C/C=C\C/C=C\C/C=C\CCCC(=O)O [Arachidonic acid, arachidonic acid]
[1]; ref [1]
  activation of PKN in vitro: activated
[2]
  effect on interaction between Iα and catalytic domain of PKN1: directly interfere with the interaction
  relief of autoinhibition of wild-type PKN1 by Iα: relieve the catalytic activity of wild-type PKN1 from autoinhibition by Iα

## CC1CNCCN1S(=O)(=O)c1cccc2cnccc12 (stereo not shown) [H-7]
[1]
  inhibition of kinase activity of PKN: potently inhibit

## O=C(O)CCCc1ccc2ccc3cccc4ccc1c2c34 [Pyrenebutyrate, pyrenebutyrate]
[3]
  ability of CPP-fused peptides to translocate across cellular membranes: improve the ability of CPP-fused peptides to translocate across cellular membranes

## Cn1cc(C2=C(c3cn(CCCSC(=N)N)c4ccccc34)C(=O)NC2=O)c2ccccc21 [Ro318220]
[4]
  effect on androgen receptor-induced tumour cell proliferation: blocks proliferation

## CN(C)CCCn1cc(C2=C(c3c[nH]c4ccccc34)C(=O)NC2=O)c2ccccc21 [bisindolylmaleimide I]
[1]
  inhibition of kinase activity of PKN: potently inhibit

## AEVTFRNPVIERIPRLRR
[5]
  inhibition of peptide kinase activity of PKN1: partially inhibited

## His6-tagged Iα: His-tagged region comprising amino acid residues 455–511 of PKN1
[6]; direct effects on the catalytic region
  inhibition of PKN kinase activity by His-tagged Iα: potently inhibited
[6]
  inhibition of catalytic domain of all PKN isoforms: inhibited
[7]
  effect on PKA: no inhibitory effect
[8]
  effect on PKCδ: no inhibitory effect

## KRRKPSFRNP [NS1]
[9]
  phosphorylation by PKCα: efficiently phosphorylated
[10]
  phosphorylation by PKCδ: efficiently phosphorylated

## LSKVTSKCGS [tau320]
[11]
  phosphorylation by PKN1: efficiently phosphorylated
[10]
  phosphorylation by PKCδ: efficiently phosphorylated

## NERHEVQLDMEPQGCLV
[5]
  inhibition of peptide kinase activity of PKN1: did not inhibit

## PRLRRQKKIFSKQQG [PRL]
[5]
  Ki: 700 nM
[5]; Michaelis–Menten fit, increasing PRL concentrations
  effect on apparent Km for δpeptide: increased the apparent Km

## PRLRRQKKIFSKQQG-NH-CH2CH2-SH [PRL-SH]
[12]
  selectivity for PKN over PKC in vitro: selective inhibition of PKN

## PVIERIPRLRRQKKI
[5]
  inhibition of peptide kinase activity of PKN1: partially inhibited

## QKKIFSKQQGKAFQAARQMN
[5]
  inhibition of peptide kinase activity of PKN1: partially inhibited
